Results: ChEMBL document CHEMBL1255273, “Subacute toxicity of colistin methanesulfonate in rats: comparison of various intravenous dosage regimens” (Antimicrob Agents Chemother, 2008)

Columns and labels:
Details in all cases: in vivo
Rattus norvegicus [1] = experiment: Nephrotoxicity in Sprague-Dawley rat assessed as occurrence of mild protein/cellular casts in proximal tubule at 30 mg/kg, iv every 12 hrs for 7 days; assay type: toxicity, organism-based; parameters: dose 30 mg/kg, route intravenous
In short: (§1)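 Sprague-Dawley rats (6 to 8 weeks old) were dosed for 7 days via a jugular vein cannula at 20 mg/kg/8 h (n = 9) or 30 mg/kg/12 h (n = 11), with a saline placebo group (n = 8). Kidneys were examined histologically post mortem by a blinded histologist. Lesion severity was graded 1+ (mild), 2+ (moderate) or 3+ (severe), and the number of animals showing each lesion was counted.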

Rattus norvegicus [2] = experiment: Nephrotoxicity in Sprague-Dawley rat assessed as occurrence of mild cortical proximal convoluted tubule necrosis at 30 mg/kg, iv every 12 hrs for 7 days; assay type: toxicity, organism-based; parameters: dose 30 mg/kg, route intravenous; in short: as §1
Rattus norvegicus [3] = experiment: Nephrotoxicity in Sprague-Dawley rat assessed as occurrence of severe pallor of outer stripe of proximal tubule at 30 mg/kg, iv every 12 hrs for 7 days; assay type: toxicity, organism-based; parameters: dose 30 mg/kg, route intravenous; in short: as §1
Rattus norvegicus [4] = experiment: Nephrotoxicity in Sprague-Dawley rat assessed as occurrence of mild nuclear pyknosis at 30 mg/kg, iv every 12 hrs for 7 days; assay type: toxicity, organism-based; parameters: dose 30 mg/kg, route intravenous; in short: as §1
Rattus norvegicus [5] = experiment: Nephrotoxicity in Sprague-Dawley rat assessed as occurrence of mild interstitial nephritis at 30mg/kg, iv every 12 hrs for 7 days; assay type: toxicity, organism-based; in short: as §1
Rattus norvegicus [6] = experiment: Nephrotoxicity in Sprague-Dawley rat assessed as occurrence of severe protein/cellular casts in proximal tubule at 150 mg/kg, iv every 12 hrs for 7 days; assay type: toxicity, organism-based; parameters: dose 150 mg/kg, route intravenous
Rattus norvegicus [7] = experiment: Nephrotoxicity in Sprague-Dawley rat assessed as occurrence of severe cortical proximal convoluted tubule necrosis at 150 mg/kg, iv every 12 hrs for 7 days; assay type: toxicity, organism-based; parameters: dose 150 mg/kg, route intravenous
Rattus norvegicus [8] = experiment: Nephrotoxicity in Sprague-Dawley rat assessed as occurrence of severe intracellular mineralization at 150 mg/kg, iv every 12 hrs for 7 days; assay type: toxicity, organism-based; parameters: dose 150 mg/kg, route intravenous
Rattus norvegicus [9] = experiment: Nephrotoxicity in Sprague-Dawley rat assessed as occurrence of severe nuclear pyknosis at 150 mg/kg, iv every 12 hrs for 7 days; assay type: toxicity, organism-based; parameters: dose 150 mg/kg, route intravenous
Rattus norvegicus [10] = experiment: Nephrotoxicity in Sprague-Dawley rat assessed as occurrence of mild protein/cellular casts in proximal tubule at 20 mg/kg, iv every 8 hrs for 7 days; assay type: toxicity, organism-based; parameters: dose 20 mg/kg, route intravenous; in short: as §1
Rattus norvegicus [11] = experiment: Nephrotoxicity in Sprague-Dawley rat assessed as occurrence of moderate protein/cellular casts in proximal tubule at 30 mg/kg, iv every 12 hrs for 7 days; assay type: toxicity, organism-based; parameters: dose 30 mg/kg, route intravenous; in short: as §1
Rattus norvegicus [12] = experiment: Nephrotoxicity in Sprague-Dawley rat assessed as occurrence of severe protein/cellular casts in proximal tubule at 30 mg/kg, iv every 12 hrs for 7 days; assay type: toxicity, organism-based; parameters: dose 30 mg/kg, route intravenous; in short: as §1
Rattus norvegicus [13] = experiment: Nephrotoxicity in Sprague-Dawley rat assessed as occurrence of moderate cortical proximal convoluted tubule necrosis at 30 mg/kg, iv every 12 hrs for 7 days; assay type: toxicity, organism-based; parameters: dose 30 mg/kg, route intravenous; in short: as §1
Rattus norvegicus [14] = experiment: Toxicity in Sprague-Dawley rat assessed as effect on food uptake at 20 mg/kg, iv every 8 hrs for 7 days; assay type: organism-based; parameters: dose 20 mg/kg, route intravenous
In short: (§2)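 Daily cage-side observations covered food and water intake, body weight, body surface temperature and general well-being. Sprague-Dawley rats (6 to 8 weeks old) were dosed via a jugular vein cannula for 7 days, with a saline placebo control. Groups were compared by analysis of variance.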

Rattus norvegicus [15] = experiment: Toxicity in Sprague-Dawley rat assessed as effect on food uptake at 30 mg/kg, iv every 12 hrs for 7 days; assay type: organism-based; parameters: dose 30 mg/kg, route intravenous; in short: as §2
Rattus norvegicus [16] = experiment: Toxicity in Sprague-Dawley rat assessed as effect on water consumption at 20 mg/kg, iv every 8 hrs for 7 days; assay type: organism-based; parameters: dose 20 mg/kg, route intravenous; in short: as §2
Rattus norvegicus [17] = experiment: Toxicity in Sprague-Dawley rat assessed as effect on water consumption at 30 mg/kg, iv every 12 hrs for 7 days; assay type: organism-based; parameters: dose 30 mg/kg, route intravenous; in short: as §2
Rattus norvegicus [18] = experiment: Toxicity in Sprague-Dawley rat assessed as effect on body surface temperature at 20 mg/kg, iv every 8 hrs for 7 days; assay type: organism-based; parameters: dose 20 mg/kg, route intravenous; in short: as §2
Rattus norvegicus [19] = experiment: Toxicity in Sprague-Dawley rat assessed as effect on body surface temperature at 30 mg/kg, iv every 12 hrs for 7 days; assay type: organism-based; parameters: dose 30 mg/kg, route intravenous; in short: as §2
Rattus norvegicus [20] = experiment: Neurotoxicity in Sprague-Dawley rat assessed as decreased locomotor activity at 30 mg/kg, iv every 12 hrs for 2 days relative to control; assay type: toxicity, organism-based; parameters: dose 30 mg/kg, route intravenous
In short: (§3)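 Locomotor activity was recorded daily with a photobeam activity meter as part of a functional screening battery. Sprague-Dawley rats (6 to 8 weeks old) received 30 mg/kg/12 h via a jugular vein cannula for 7 days (n = 11), compared with saline placebo (n = 8). The treatment day was reported for each comparison.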

Rattus norvegicus [21] = experiment: Neurotoxicity in Sprague-Dawley rat assessed as decreased locomotor activity at 30 mg/kg, iv every 12 hrs for 6 days relative to control; assay type: toxicity, organism-based; parameters: dose 30 mg/kg, route intravenous; in short: as §3
Rattus norvegicus [22] = experiment: Neurotoxicity in Sprague-Dawley rat assessed as effect on motor control at 20 mg/kg, iv every 8 hrs for 7 days; assay type: toxicity, organism-based; parameters: dose 20 mg/kg, route intravenous
In short: (§4)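 Motor control was tested daily by requiring each rat to walk for 5 min on a rotarod treadmill. Sprague-Dawley rats (6 to 8 weeks old) were dosed via a jugular vein cannula for 7 days, with a saline placebo control.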

Rattus norvegicus [23] = experiment: Neurotoxicity in Sprague-Dawley rat assessed as effect on motor control at 30 mg/kg, iv every 12 hrs for 7 days; assay type: toxicity, organism-based; parameters: dose 30 mg/kg, route intravenous; in short: as §4
Rattus norvegicus [24] = experiment: Neurotoxicity in Sprague-Dawley rat assessed as effect on forelimb grip strength at 30 mg/kg, iv every 12 hrs for 7 days; assay type: toxicity, organism-based; parameters: dose 30 mg/kg, route intravenous
In short: (§5)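 Forelimb grip strength was tested daily using a horizontal retort stand. Each rat had to hang from the horizontal beam holding its own body weight to pass. Rats (Sprague-Dawley, 6 to 8 weeks old) were dosed via a jugular vein cannula for 7 days, with a saline placebo control.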

Rattus norvegicus [25] = experiment: Neurotoxicity in Sprague-Dawley rat assessed as effect on forelimb grip strength at 20 mg/kg, iv every 8 hrs for 7 days; assay type: toxicity, organism-based; parameters: dose 20 mg/kg, route intravenous; in short: as §5

COLISTIMETHATE SODIUM
Activity (Rattus norvegicus [1]): Toxic | Activity (Rattus norvegicus [2]): Toxic | Activity (Rattus norvegicus [3]): Toxic | Activity (Rattus norvegicus [4]): Toxic | Activity (Rattus norvegicus [5]): Toxic | Activity (Rattus norvegicus [6]): Toxic | Activity (Rattus norvegicus [7]): Toxic | Activity (Rattus norvegicus [8]): Toxic | Activity (Rattus norvegicus [9]): Toxic | Activity (Rattus norvegicus [10]): Toxic | Activity (Rattus norvegicus [11]): Toxic | Activity (Rattus norvegicus [12]): Toxic | Activity (Rattus norvegicus [13]): Toxic | Activity (Rattus norvegicus [14]): Non-toxic | Activity (Rattus norvegicus [15]): Non-toxic | Activity (Rattus norvegicus [16]): Non-toxic | Activity (Rattus norvegicus [17]): Non-toxic | Activity (Rattus norvegicus [18]): Non-toxic | Activity (Rattus norvegicus [19]): Non-toxic | Activity (Rattus norvegicus [20]): Toxic | Activity (Rattus norvegicus [21]): Toxic | Activity (Rattus norvegicus [22]): Non-toxic | Activity (Rattus norvegicus [23]): Non-toxic | Activity (Rattus norvegicus [24]): Non-toxic | Activity (Rattus norvegicus [25]): Non-toxic
